The structures appear in SMILES notation. Calls of active or inactive are those of the source. The calls are words filed in the database; no cut-off is given here.

Data on 2 molecules can be found in ChEMBL document CHEMBL1152203, “New jasmonate analogues as potential anti-inflammatory agents” (Bioorg Med Chem, 2008).

The subject of data set [1] is RAW264.7. Put plainly: Antiinflammatory activity in LPS-stimulated mouse RAW264.7 cells assessed as inhibition of NO production at 30 uM after 24 hrs by Griess reagent method. Format: functional, cell-based. A digest of the protocol: (§1)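 Samples and prostaglandin references tested at 10 and 30 µM alongside LPS (1 µg/mL) in RAW264.7 cells (1.5 × 10^5 cells/mL), 24 h; NO by Griess reagent. Triplicate experiments, means ± SD.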

Data set [2] concerns RAW264.7. The experiment in a line: Antiinflammatory activity in LPS-stimulated mouse RAW264.7 cells assessed as inhibition of NO production at 6.25 uM after 24 hrs by Griess reagent method. The format is functional, cell-based. The method, boiled down: (§2)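 NO series at 3.12, 6.25 and 12.5 µM: RAW264.7 cells (1.5 × 10^5 cells/mL) co-treated with LPS (1 µg/mL) for 24 h; nitrite by Griess reagent. Means ± SD of triplicate experiments.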

Data set [3] concerns RAW264.7. Put plainly: Cytotoxicity against LPS-stimulated mouse RAW264.7 cells at 10 uM after 24 hrs by MTT assay. Format: cell-based. Particulars: raw264.7, 24 h. A digest of the protocol: (§3)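 Viability of RAW264.7 cells (1.5 × 10^5 cells/mL) after 24 h exposure to LPS (1 µg/mL) plus test sample, by MTT. MTT added for 4 h, formazan dissolved in DMSO, absorbance 540 nm. Means ± SD of duplicate (50, 100 µM) or triplicate (other concentrations) experiments.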

Data set [4] deals with RAW264.7. The experiment in a line: Antiinflammatory activity in LPS-stimulated mouse RAW264.7 cells assessed as inhibition of IL6 production at after 24 hrs by ELISA. Format: functional, cell-based. A digest of the protocol: (§4)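 RAW264.7 cells at 1.5 × 10^5 cells/mL, pre-incubated 18 h in 24-well plates, then stimulated with LPS (1 µg/mL) alone or with test samples for 24 h. Samples dissolved in EtOH diluted with DMEM, solvent ≤0.1% final. NO in supernatant by Griess reagent (10 min, room temperature, light protected, absorbance 540 nm); IL-6 and TNF-α by ELISA. Mean ± SD.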
In general terms: In an ELISA, binding on a coated surface is turned into a signal by an enzyme label.

The test system of data set [5] is RAW264.7. The experiment in a line: Cytotoxicity against LPS-stimulated mouse RAW264.7 cells at 3.12 uM after 24 hrs by MTT assay. The note with it: raw264.7, 24 h. Format: cell-based. The method, boiled down: as §3
The test system of data set [6] is RAW264.7. The experiment in a line: Antiinflammatory activity in LPS-stimulated mouse RAW264.7 cells assessed as inhibition of NO production after 24 hrs by Griess reagent method. Format: functional, cell-based. A digest of the protocol: as §4
For orientation: Nitrite, measured by Griess reagent, commonly stands in for NO production.

Data set [7] deals with RAW264.7. The experiment in a line: Cytotoxicity against LPS-stimulated mouse RAW264.7 cells at 12.5 uM after 24 hrs by MTT assay. Particulars: raw264.7, 24 h. The format is cell-based. A digest of the protocol:
as §3
On the technique in general: Tetrazolium dyes change colour on reduction, which living cells bring about.

Data set [8] has as its system RAW264.7. Put plainly: Cytotoxicity against LPS-stimulated mouse RAW264.7 cells at 25 uM after 24 hrs by MTT assay. Format: cell-based. The note with it: raw264.7, 24 h. The method, boiled down:
as §3

The test system of data set [9] is RAW264.7. The experiment in a line: Antiinflammatory activity in LPS-stimulated mouse RAW264.7 cells assessed as inhibition of NO production at 10 uM after 24 hrs by Griess reagent method. Format: functional, cell-based. The method, boiled down:
as §1

Data set [10] concerns RAW264.7. Put plainly: Cytotoxicity against LPS-stimulated mouse RAW264.7 cells at 6.25 uM after 24 hrs by MTT assay. Format: cell-based. The note with it: raw264.7, 24 h. The method, boiled down:
as §3

For data set [11], the system named is RAW264.7. Put plainly: Antiinflammatory activity in LPS-stimulated mouse RAW264.7 cells assessed as inhibition of TNFalpha production after 24 hrs by ELISA. The format is functional, cell-based. The method, boiled down:
as §4

The test system of data set [12] is RAW264.7. The experiment in a line: Antiinflammatory activity in LPS-stimulated mouse RAW264.7 cells assessed as inhibition of NO production at 3.12 uM after 24 hrs by Griess reagent method. The format is functional, cell-based. A digest of the protocol: as §2

With `CC/C=C\CC1C(=O)C(Br)=CC1CC(=O)OC` (centres undefined), the result in the data set with RAW264.7 [1], with RAW264.7 [2], in the data set on RAW264.7 [9] and with RAW264.7 [12] was Active. Also, the Activity result with RAW264.7 [3] is “Toxic”; in the data set with RAW264.7 [4], “Dose-dependent effect”; in the data set with RAW264.7 [5] it was “Non-toxic”; with RAW264.7 [6], “Dose-dependent effect”; with RAW264.7 [7], “Toxic”; in the data set on RAW264.7 [8], “Toxic”. Also, the Activity entry with RAW264.7 [10] is “Non-toxic”; in the data set on RAW264.7 [11], “Dose-dependent effect”.
Take `CCCCCC1C(=O)C(Br)=CC1CC(=O)OC` (centres undefined): the outcome in the data set with RAW264.7 [1], in the data set on RAW264.7 [2], with RAW264.7 [9] and in the data set on RAW264.7 [12] was Active. The Activity entry in the data set with RAW264.7 [3] is “Toxic”; with RAW264.7 [4], “Dose-dependent effect”; in the data set on RAW264.7 [5], “Non-toxic”; in the data set on RAW264.7 [6] it was “Dose-dependent effect”; in the data set with RAW264.7 [7], “Toxic”; in the data set on RAW264.7 [8] it was “Toxic”. The Activity result in the data set with RAW264.7 [10] was “Non-toxic”; with RAW264.7 [11], “Dose-dependent effect”.
